According to ChEMBL document CHEMBL3232893, “Design of antiviral stapled peptides containing a biphenyl cross-linker” (Bioorg Med Chem Lett, 2014):
pIC50, pKd: −log10 of the molar value. Peptide text beside a SMILES is read from it.

Legend:
[1] = system: Human immunodeficiency virus 1; test: Antiviral activity against HIV-1 pseudotyped virus expressing HIV-1 isolate A envelope QH343.21M.ENV.A10 assessed as reduction of luciferase production after 3 days by single-cycle neutralization assay; assay type: functional, organism-based; conditions: Human immunodeficiency virus 1, 72 h
In short: (§1)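 Single-cycle assay using pseudoviruses carrying Env from primary HIV-1 isolates of subtypes A, A/D, A/G, B, C and D reference viruses. Read-out is luciferase production, and IC50 is determined.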

[2] = system: Human immunodeficiency virus 1; test: Antiviral activity against HIV-1 pseudotyped virus expressing HIV-1 isolate A envelope QF495.23M.ENV.B2 assessed as reduction of luciferase production after 3 days by single-cycle neutralization assay; assay type: functional, organism-based; conditions: Human immunodeficiency virus 1, 72 h; in short: as §1
[3] = system: Human immunodeficiency virus 1; test: Antiviral activity against HIV-1 pseudotyped virus expressing HIV-1 isolate D envelope QD435.100M.ENV.B5 assessed as reduction of luciferase production after 3 days by single-cycle neutralization assay; assay type: functional, organism-based; conditions: Human immunodeficiency virus 1, 72 h; in short: as §1
[4] = system: Human immunodeficiency virus 1; test: Antiviral activity against HIV-1 pseudotyped virus expressing HIV-1 isolate C envelope HIV-26191-2, clone 48 assessed as reduction of luciferase production after 3 days by single-cycle neutralization assay; assay type: functional, organism-based; conditions: Human immunodeficiency virus 1, 72 h; in short: as §1
[5] = system: Human immunodeficiency virus 1; test: Antiviral activity against HIV-1 pseudotyped virus expressing HIV-1 isolate D envelope QA013.70I.ENV.M12 assessed as reduction of luciferase production after 3 days by single-cycle neutralization assay; assay type: functional, organism-based; conditions: Human immunodeficiency virus 1, 72 h; in short: as §1
[6] = system: Human immunodeficiency virus 1; test: Antiviral activity against HIV-1 NL4-3-HXB2 pseudovirus co-transfected with luciferase gene infected in human TZM-bl cells assessed as reduction of luciferase production after 3 days by single-cycle neutralization assay; assay type: functional, organism-based; conditions: Human immunodeficiency virus 1, NL4-3-HXB2, TZM-bl, 72 h
In short: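 Single-cycle neutralization in TZM-bl cells; read-out is reduction of luciferase production. IC50 derived from dose-response.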

[7] = system: Human immunodeficiency virus 1; test: Antiviral activity against HIV-1 3B infected in human MT-2 cells assessed as reduction in p24 antigen level incubated for overnight measured on fourth day post infection by multi-cycle infection assay based sandwich ELISA; assay type: functional, organism-based; conditions: Human immunodeficiency virus 1, 3B, MT2
In short: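 Multi-cycle infection in MT-2 cells; read-out is reduction of p24 levels. IC50 derived from dose-response.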

[8] = system: Human immunodeficiency virus 1; test: Antiviral activity against HIV-1 pseudotyped virus expressing HIV-1 isolate B envelope pREJO4541 clone 67 (SVPB16) assessed as reduction of luciferase production after 3 days by single-cycle neutralization assay; assay type: functional, organism-based; conditions: Human immunodeficiency virus 1, 72 h; in short: as §1
[9] = system: Human immunodeficiency virus 1; test: Antiviral activity against HIV-1 pseudotyped virus expressing HIV-1 isolate AD envelope QA790.204I.ENV.E2 assessed as reduction of luciferase production after 3 days by single-cycle neutralization assay; assay type: functional, organism-based; conditions: Human immunodeficiency virus 1, 72 h; in short: as §1
[10] = system: Human immunodeficiency virus 1; test: Antiviral activity against HIV-1 pseudotyped virus expressing HIV-1 isolate D envelope QD435.100M.ENV.E1 assessed as reduction of luciferase production after 3 days by single-cycle neutralization assay; assay type: functional, organism-based; conditions: Human immunodeficiency virus 1, 72 h; in short: as §1
[11] = system: Human immunodeficiency virus 1; test: Antiviral activity against HIV-1 pseudotyped virus expressing HIV-1 isolate A envelope QB726.70M.ENV.B3 assessed as reduction of luciferase production after 3 days by single-cycle neutralization assay; assay type: functional, organism-based; conditions: Human immunodeficiency virus 1, 72 h; in short: as §1
[12] = system: Human immunodeficiency virus 1; test: Antiviral activity against HIV-1 pseudotyped virus expressing HIV-1 isolate C envelope HIV-25925-2, clone 22 assessed as reduction of luciferase production after 3 days by single-cycle neutralization assay; assay type: functional, organism-based; conditions: Human immunodeficiency virus 1, 72 h; in short: as §1
[13] = system: Human immunodeficiency virus 1; test: Antiviral activity against HIV-1 pseudotyped virus expressing HIV-1 isolate AD envelope QA790.204I.ENV.A4 assessed as reduction of luciferase production after 3 days by single-cycle neutralization assay; assay type: functional, organism-based; conditions: Human immunodeficiency virus 1, 72 h; in short: as §1
[14] = system: Human immunodeficiency virus 1; test: Antiviral activity against HIV-1 pseudotyped virus expressing HIV-1 isolate A envelope QF495.23M.ENV.A3 assessed as reduction of luciferase production after 3 days by single-cycle neutralization assay; assay type: functional, organism-based; conditions: Human immunodeficiency virus 1, 72 h; in short: as §1
[15] = Cytotoxicity against human MT2 cells after 4 days by XTT assay; assay type: cell-based
[16] = Binding affinity to HIV-1 capsid protein C-terminal domain M184A/W185A mutant at 20 uM by isothermal titration calorimetric analysis; parameters: species or system Human immunodeficiency virus 1
In short: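 ITC: 625 μM CTD M184A/W185A mutant titrated in 10 μL aliquots into 20 μM peptide in the cell. The integrated binding isotherm was fitted to a single-site binding equation to give Kd.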

[17] = Binding affinity to HIV-1 Yu2 full-length gp120 by surface plasmon resonance analysis; parameters: species or system Human immunodeficiency virus type 1 (isolate YU2)
In short: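 Gp120 binding was measured by SPR. Sensorgrams were fitted to a 1:1 Langmuir model to give ka and kd, and Kd was calculated from these rate constants.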

[18] = Cytotoxicity against human TZM-bl cells after 3 days by XTT assay; assay type: cell-based
[19] = system: Human immunodeficiency virus 1; test: Antiviral activity against HIV-1 pseudotyped virus expressing HIV-1 isolate D envelope QD435.100M.ENV.A4 assessed as reduction of luciferase production after 3 days by single-cycle neutralization assay; assay type: functional, organism-based; conditions: Human immunodeficiency virus 1, 72 h; in short: as §1
[20] = system: Human immunodeficiency virus 1; test: Antiviral activity against HIV-1 pseudotyped virus expressing HIV-1 isolate C envelope Du156, clone 12 (SVPC3) assessed as reduction of luciferase production after 3 days by single-cycle neutralization assay; assay type: functional, organism-based; conditions: Human immunodeficiency virus 1, 72 h; in short: as §1
[21] = system: Human immunodeficiency virus 1; test: Antiviral activity against HIV-1 pseudotyped virus expressing HIV-1 isolate AG envelope CRF02_AG (clone 211) assessed as reduction of luciferase production after 3 days by single-cycle neutralization assay; assay type: functional, organism-based; conditions: Human immunodeficiency virus 1, 72 h; in short: as §1
[22] = system: Human immunodeficiency virus 1; test: Antiviral activity against HIV-1 pseudotyped virus expressing HIV-1 isolate B envelope SC422661, clone B (SVPB8) assessed as reduction of luciferase production after 3 days by single-cycle neutralization assay; assay type: functional, organism-based; conditions: Human immunodeficiency virus 1, 72 h; in short: as §1
[23] = system: Human immunodeficiency virus 1; test: Antiviral activity against HIV-1 pseudotyped virus expressing HIV-1 isolate B envelope pCAAN5342 clone A2 (SVPB19) assessed as reduction of luciferase production after 3 days by single-cycle neutralization assay; assay type: functional, organism-based; conditions: Human immunodeficiency virus 1, 72 h; in short: as §1
[24] = system: Human immunodeficiency virus 1; test: Antiviral activity against HIV-1 pseudotyped virus expressing HIV-1 isolate C envelope ZM135M.PL10a, SVPC15 assessed as reduction of luciferase production after 3 days by single-cycle neutralization assay; assay type: functional, organism-based; conditions: Human immunodeficiency virus 1, 72 h; in short: as §1
[25] = system: Human immunodeficiency virus 1; test: Antiviral activity against HIV-1 pseudotyped virus expressing HIV-1 isolate D envelope QA465.59M.ENV.A1 assessed as reduction of luciferase production after 3 days by single-cycle neutralization assay; assay type: functional, organism-based; conditions: Human immunodeficiency virus 1, 72 h; in short: as §1
[26] = system: Human immunodeficiency virus 1; test: Antiviral activity against HIV-1 pseudotyped virus expressing HIV-1 isolate AG envelope CRF02_AG (clone 263) assessed as reduction of luciferase production after 3 days by single-cycle neutralization assay; assay type: functional, organism-based; conditions: Human immunodeficiency virus 1, 72 h; in short: as §1
[27] = system: Human immunodeficiency virus 1; test: Antiviral activity against HIV-1 pseudotyped virus expressing HIV-1 isolate D envelope QA465.59M.ENV.D1 assessed as reduction of luciferase production after 3 days by single-cycle neutralization assay; assay type: functional, organism-based; conditions: Human immunodeficiency virus 1, 72 h; in short: as §1
[28] = system: Human immunodeficiency virus 1; test: Antiviral activity against HIV-1 pseudotyped virus expressing HIV-1 isolate B envelope PVO, clone 4 (SVPB11) assessed as reduction of luciferase production after 3 days by single-cycle neutralization assay; assay type: functional, organism-based; conditions: Human immunodeficiency virus 1, 72 h; in short: as §1
[29] = system: Human immunodeficiency virus 1; test: Antiviral activity against HIV-1 pseudotyped virus expressing HIV-1 isolate C envelope ZM233M.PB6, SVPC9 assessed as reduction of luciferase production after 3 days by single-cycle neutralization assay; assay type: functional, organism-based; conditions: Human immunodeficiency virus 1, 72 h; in short: as §1
[30] = system: Human immunodeficiency virus 1; test: Antiviral activity against HIV-1 pseudotyped virus expressing HIV-1 isolate B envelope pRHPA4259 clone 7 (SVPB14) assessed as reduction of luciferase production after 3 days by single-cycle neutralization assay; assay type: functional, organism-based; conditions: Human immunodeficiency virus 1, 72 h; in short: as §1
[31] = Binding affinity to HIV-1 capsid protein C-terminal domain M184A/W185A mutant at 15 uM by isothermal titration calorimetric analysis; parameters: species or system Human immunodeficiency virus 1
In short: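 ITC: 350 μM CTD M184A/W185A mutant titrated in 10 μL aliquots into 15 μM peptide in the cell. The integrated binding isotherm was fitted to a single-site binding equation to give Kd.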

[32] = Binding affinity to HIV-1 C-terminal domain of capsid protein p24; parameters: species or system Human immunodeficiency virus 1

CC[C@H](C)[C@H](NC(C)=O)C(=O)N[C@@H](CO)C(=O)N[C@@H](Cc1ccccc1)C(=O)N[C@@H]1CSCc2ccc(cc2)-c2ccc(cc2)CSC[C@@H](C(=O)N[C@@H](CCC(=O)O)C(=O)N[C@@H](CO)C(=O)NCC(=O)N[C@@H](CO)C(N)=O)NC(=O)[C@H](Cc2ccc(O)cc2)NC(=O)[C@H](Cc2ccc(O)cc2)NC(=O)[C@H](CC(=O)O)NC(=O)[C@H](CC(C)C)NC(=O)[C@H](CC(C)C)NC(=O)[C@H](CCC(=O)O)NC1=O
pIC50 [1]: 4.81 | pIC50 [2]: 5.00 | pIC50 [3]: 4.81 | pIC50 [4]: 5.20 | pIC50 [5]: 4.81 | pIC50 [6]: 5.72 | pIC50 [7]: 5.55 | pIC50 [8]: 5.47 | pIC50 [9]: 5.11 | pIC50 [10]: 4.81 | pIC50 [11]: 4.81 | pIC50 [12]: 5.96 | pIC50 [13]: 5.15 | pIC50 [14]: 5.85 | CC50 at 96 h [15]: > 103 µM | pKd [16]: 4.76 | pKd [17]: 5.13 | CC50 at 72 h [18]: > 103 µM | pIC50 [19]: 6.00 | pIC50 [20]: 4.75 | pIC50 [21]: 5.40 | pIC50 [22]: 5.43 | pIC50 [23]: 5.34 | pIC50 [24]: 6.00 | pIC50 [25]: 4.81 | pIC50 [26]: 5.36 | pIC50 [27]: 5.11 | pIC50 [28]: 5.46 | pIC50 [29]: 5.44 | pIC50 [30]: 5.80

CC[C@H](C)[C@H](N)C(=O)N[C@H](C(=O)N[C@@H](Cc1ccccc1)C(=O)N[C@@H](CCC(=O)O)C(=O)N[C@@H](CC(=O)O)C(=O)N[C@@H](CC(C)C)C(=O)N[C@@H](CC(C)C)C(=O)N[C@@H](CC(=O)O)C(=O)N[C@@H](Cc1ccc(O)cc1)C(=O)N[C@@H](Cc1ccc(O)cc1)C(=O)NCC(=O)N1CCC[C@H]1C(=O)O)[C@@H](C)O (H-ITFEDLLDYYGP-OH)
pIC50 [6]: < 3.87 | pIC50 [7]: < 3.87 | CC50 at 96 h [15]: > 135 µM | CC50 at 72 h [18]: > 135 µM | pKd [31]: 5.08 | pKd [32]: 4.82
